Measurements taken from ChEMBL document CHEMBL2163237, “Molecular determinants of selectivity and efficacy at the dopamine D3 receptor” (J Med Chem, 2012).

Legend:
[1] = organism: Homo sapiens; test: Selectivity ratio of Ki for human D2L receptor to Ki for human D3 receptor
[2] = biological target: T1, D(3) dopamine receptor (Homo sapiens, UniProt P35462); test: Displacement of [125I]IABN from human D3 receptor expressed in HEK293 cells after 60 mins by gamma counting analysis; type: cell-based
Procedure, shortened: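 Competitor spanned 5 orders of magnitude. Nonspecific binding defined with 15 µM (+)-butaclamol. Filtration with cold wash, then gamma counting. Single-site IC50 converted to Ki by Cheng-Prusoff. Mean of ≥3 independent experiments.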

[3] = biological target: D(2) dopamine receptor (Homo sapiens, UniProt P14416); test: Displacement of [125I]IABN from human D2L receptor expressed in HEK293 cells after 60 mins by gamma counting analysis; type: cell-based
Procedure, shortened: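 Competitor spanned 5 orders of magnitude. Filtration with cold wash, then gamma counting. Single-site IC50 converted to Ki by Cheng-Prusoff. Mean of ≥3 independent experiments.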

[4] = biological target: T1, D(3) dopamine receptor; test: Partial agonist activity at human D3 receptor expressed in HEK293T cells coexpressing GalphaoA-91-Rluc8 and mVenus-Gbeta1gamma2 after 2 mins by bioluminescence resonance energy transfer assay relative to dopamine; type: functional, cell-based; conditions: HEK-293T
Procedure, shortened: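 Human D3R transiently co-transfected (PEI) into HEK-293T cells with GαoA-RLuc8 and split-mVenus Gβ1/Gγ2; assayed ~48 h post-transfection. Cells in PBS/0.1% glucose at room temperature (40 µg protein/well), coelenterazine h 5 µM for 8 min, ligand for 2 min; BRET1 ratio 510–540/485 nm.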

T1 sequence (P35462 whole entry): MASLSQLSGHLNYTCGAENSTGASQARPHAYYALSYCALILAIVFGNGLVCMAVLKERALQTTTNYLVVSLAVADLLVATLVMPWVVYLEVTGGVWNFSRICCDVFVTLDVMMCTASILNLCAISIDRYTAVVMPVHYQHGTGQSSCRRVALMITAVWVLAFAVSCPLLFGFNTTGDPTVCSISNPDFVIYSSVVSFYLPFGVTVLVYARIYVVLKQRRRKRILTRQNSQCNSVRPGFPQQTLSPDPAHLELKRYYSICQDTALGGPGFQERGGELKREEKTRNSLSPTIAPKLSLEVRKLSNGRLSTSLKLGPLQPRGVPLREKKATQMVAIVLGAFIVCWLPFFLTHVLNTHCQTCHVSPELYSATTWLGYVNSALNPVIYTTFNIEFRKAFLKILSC
Chain of D(2) dopamine receptor (P14416 whole entry): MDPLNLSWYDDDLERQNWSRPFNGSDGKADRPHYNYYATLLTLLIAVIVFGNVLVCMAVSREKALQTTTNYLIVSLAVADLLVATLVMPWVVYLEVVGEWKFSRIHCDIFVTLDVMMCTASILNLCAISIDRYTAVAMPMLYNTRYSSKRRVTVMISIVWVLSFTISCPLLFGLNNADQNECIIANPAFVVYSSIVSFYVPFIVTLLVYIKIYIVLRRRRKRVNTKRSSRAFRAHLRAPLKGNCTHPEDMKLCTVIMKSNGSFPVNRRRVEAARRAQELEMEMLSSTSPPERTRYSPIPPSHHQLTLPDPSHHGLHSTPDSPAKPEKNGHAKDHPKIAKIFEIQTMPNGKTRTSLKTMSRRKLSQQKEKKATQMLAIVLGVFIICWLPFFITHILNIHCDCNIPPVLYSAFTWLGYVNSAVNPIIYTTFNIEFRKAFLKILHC

CCC(=O)NCCCCN1CCN(c2cccc(Cl)c2Cl)CC1
Ratio Ki [1]: 3.25 | Ki [2]: 0.0048 µM | Ki [3]: 0.0156 µM

CCC(=O)NCCCCN1CCN(c2ccccc2OC)CC1
Ratio Ki [1]: 2.18 | Ki [2]: 0.0386 µM | Ki [3]: 0.084 µM

COc1ccccc1N1CCN(C)CC1
Ratio Ki [1]: 0.45 | Ki [2]: 0.59 µM | Ki [3]: 0.265 µM

CCCCN1CCN(c2cccc(Cl)c2Cl)CC1
Ratio Ki [1]: 1.79 | Ki [2]: 0.0019 µM | Ki [3]: 0.0034 µM

O=C(NCC[C@@H](O)CN1CCN(c2cccc(Cl)c2Cl)CC1)c1cc2ccccc2[nH]1
Emax [4]: 20.6%

COc1ccccc1N1CCNCC1
Ratio Ki [1]: 0.3 | Ki [2]: 2.26 µM | Ki [3]: 0.68 µM

O=C(NCCCCN1CCN(c2cccc(Cl)c2Cl)CC1)c1cc2ccccc2[nH]1
Ki [2]: 0.0014 µM | Emax [4]: 16%

Clc1cccc(N2CCNCC2)c1Cl
Ratio Ki [1]: 0.69 | Ki [2]: 0.197 µM | Ki [3]: 0.137 µM

OCCN1CCN(c2cccc(Cl)c2Cl)CC1
Ratio Ki [1]: 1.75 | Ki [2]: 0.0363 µM | Ki [3]: 0.0637 µM

CN1CCN(c2cccc(Cl)c2Cl)CC1
Ratio Ki [1]: 0.84 | Ki [2]: 0.0546 µM | Ki [3]: 0.0459 µM

CCCN1CCN(c2cccc(Cl)c2Cl)CC1
Ratio Ki [1]: 0.82 | Ki [2]: 0.0063 µM | Ki [3]: 0.0052 µM

COc1ccccc1N1CCN(CCCCNC(=O)c2cc3ccccc3[nH]2)CC1
Emax [4]: 8.38%

CCCCNC(=O)c1cc2ccccc2[nH]1
Ki [2]: 21.5 µM

CCCCN1CCN(c2ccccc2OC)CC1
Ratio Ki [1]: 0.86 | Ki [2]: 0.0239 µM | Ki [3]: 0.0206 µM
